# Source: ChEMBL document CHEMBL4354800, “Amphiphilic nebramine-based hybrids Rescue legacy antibiotics from intrinsic resistance in multidrug-resistant Gram-negative bacilli” (Eur J Med Chem, 2019)
# Legend:
# Type in all cases: functional
# Pseudomonas aeruginosa [1] = experiment: Potentiation of ciprofloxacin-induced antibacterial activity against MDR/XDR Pseudomonas aeruginosa isolate 100036 harboring GyrA T83I mutant assessed as fold reduction in ciprofloxacin MIC at 7.5 uM incubated for 18 hrs by broth microdilution method
# Pseudomonas aeruginosa [2] = experiment: Potentiation of ciprofloxacin-induced antibacterial activity against MDR/XDR Pseudomonas aeruginosa isolate PA262-101856 harboring GyrA T83I mutant assessed as fold reduction in ciprofloxacin MIC at 7.5 uM incubated for 18 hrs by broth microdilution method
# Acinetobacter baumannii [3] = experiment: Antimicrobial activity against multidrug-resistant Acinetobacter baumannii AB027 incubated for 18 hrs by broth dilution method; conditions: AB027, 18 h
# Procedure, shortened: (§1)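 Broth microdilution per CLSI: overnight cultures set to 0.5 McFarland in saline, diluted 1:50 in Mueller-Hinton broth to a final 5 × 10^5 CFU/mL, added to 2-fold serial dilutions, incubated 18 h at 37 °C; MIC is the lowest concentration without visible turbidity, confirmed at 590 nm.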
# Acinetobacter baumannii [4] = experiment: Antimicrobial activity against multidrug-resistant Acinetobacter baumannii 110193 incubated for 18 hrs by broth dilution method; conditions: Acinetobacter baumannii, 110193, 18 h; procedure, shortened: as §1
# Pseudomonas aeruginosa [5] = experiment: Potentiation of rifampicin-induced antibacterial activity against MDR/XDR Pseudomonas aeruginosa isolate 101243 devoid of GyrA T83I mutant assessed as fold reduction in rifampicin MIC at 7.5 uM incubated for 18 hrs by broth microdilution method
# Procedure, shortened: (§2)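 CLSI broth microdilution. Overnight cultures were set to 0.5 McFarland in saline, diluted 1:50 in Mueller-Hinton broth to a final 5 × 10^5 CFU/mL, and incubated 18 h at 37 °C against 2-fold antibiotic dilutions. A fixed adjuvant level was present throughout. MIC = lowest concentration with no visible turbidity, confirmed at 590 nm. Potentiation = fold drop in antibiotic MIC versus antibiotic alone.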
# Pseudomonas aeruginosa [6] = experiment: Potentiation of minocycline-induced antimicrobial activity against MDR/XDR Pseudomonas aeruginosa isolate PA264-104354 harboring GyrA Thr83Ile mutant assessed as minocycline MIC50 incubated for 18 hrs by broth microdilution method (reference value: 16 microg/ml); conditions: isolate PA264-104354, 18 h
# Pseudomonas aeruginosa [7] = experiment: Potentiation of rifampicin-induced antimicrobial activity against MDR/XDR Pseudomonas aeruginosa isolate 101885 harboring GyrA Thr83Ile mutant assessed as rifampicin MIC80 incubated for 18 hrs by broth microdilution method (reference value: 16 microg/ml); conditions: isolate 101885, 18 h
# Pseudomonas aeruginosa [8] = experiment: Potentiation of rifampicin-induced antibacterial activity against MDR/XDR Pseudomonas aeruginosa isolate PA262-101856 harboring GyrA T83I mutant assessed as fold reduction in rifampicin MIC at 7.5 uM incubated for 18 hrs by broth microdilution method; procedure, shortened: as §2
# Pseudomonas aeruginosa [9] = experiment: Potentiation of moxifloxacin-induced antibacterial activity against MDR/XDR Pseudomonas aeruginosa isolate 101885 harboring GyrA T83I mutant assessed as fold reduction in moxifloxacin MIC at 7.5 uM incubated for 18 hrs by broth microdilution method; procedure, shortened: as §2
# Pseudomonas aeruginosa [10] = experiment: Potentiation of moxifloxacin-induced antibacterial activity against MDR/XDR Pseudomonas aeruginosa isolate 100036 harboring GyrA T83I mutant assessed as fold reduction in moxifloxacin MIC at 7.5 uM incubated for 18 hrs by broth microdilution method; procedure, shortened: as §2
# Pseudomonas aeruginosa [11] = experiment: Potentiation of minocycline-induced antimicrobial activity against MDR/XDR Pseudomonas aeruginosa isolate PA262-101856 harboring GyrA Thr83Ile mutant assessed as minocycline MIC80 incubated for 18 hrs by broth microdilution method (reference value: 32 microg/ml); conditions: isolate PA262-101856, 18 h
# Pseudomonas aeruginosa [12] = experiment: Potentiation of rifampicin-induced antibacterial activity against MDR/XDR Pseudomonas aeruginosa isolate 91433 devoid of GyrA T83I mutant assessed as fold reduction in rifampicin MIC at 9 uM incubated for 18 hrs by broth microdilution method; procedure, shortened: as §2
Structure (SMILES),fold change (FC) (Pseudomonas aeruginosa [1]),fold change (FC) (Pseudomonas aeruginosa [2]),MIC (Acinetobacter baumannii [3]),MIC (Acinetobacter baumannii [4]),fold change (FC) (Pseudomonas aeruginosa [5]),MIC50 (Pseudomonas aeruginosa [6]),MIC80 (Pseudomonas aeruginosa [7]),fold change (FC) (Pseudomonas aeruginosa [8]),fold change (FC) (Pseudomonas aeruginosa [9]),fold change (FC) (Pseudomonas aeruginosa [10]),MIC80 (Pseudomonas aeruginosa [11]),fold change (FC) (Pseudomonas aeruginosa [12])
COc1c(N2C[C@@H]3CCCN(CCCCCCCCCCCCO[C@@H]4[C@@H](O)[C@H](N)C[C@H](N)[C@H]4O[C@H]4O[C@H](CN)[C@@H](O)C[C@H]4N)[C@@H]3C2)c(F)cc2c(=O)c(C(=O)O)cn(C3CC3)c12.Cl.Cl.Cl.Cl.Cl,2,4,> 256 µg/mL,> 256 µg/mL,32,0.5 µg/mL,0.13 µg/mL,512,4,16,1 µg/mL,
Cl.Cl.Cl.Cl.Cl.Cl.NC[C@H]1O[C@H](O[C@H]2[C@H](OCCCCCCCCCCN3CCN(Cc4cccc5ccccc45)CC3)[C@@H](O)[C@H](N)C[C@@H]2N)[C@H](N)C[C@@H]1O,,,,,,,,,,,,4
